From ChEMBL document CHEMBL1671817, “Synthesis of cationic antimicrobial β(2,2)-amino acid derivatives with potential for oral administration” (J Med Chem, 2011)
Converted amounts (≈) assume the structure as drawn. The source made the active and inactive calls. No cut-off for these calls is given here.

Key:
[1] = Therapeutic index, ratio of EC50 for human RBC hemolytic activity to MIC for methicillin-resistant Staphylococcus epidermidis ATCC 27626; conditions: human red blood cells (RBC), read-out: TI
Method in brief: (§1)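 Index taken as hemolytic EC50 divided by MIC for each strain. Hemolysis: human RBCs from heparinized blood, washed with 37 °C PBS, diluted to 10% hematocrit. Cells exposed at 1% v/v final to compound in PBS at 1–1000 μg/mL for 1 h at 37 °C with agitation. Hemoglobin read by supernatant A405 against PBS and 0.1% Triton X-100 controls. MICs in duplicate at 0.5–200 μg/mL.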

Escherichia coli = assay: Antimicrobial activity against Escherichia coli ATCC 25922; format: functional
[2] = Therapeutic index, ratio of EC50 for human RBC hemolytic activity to MIC for methicillin-resistant Staphylococcus aureus ATCC 33591; conditions: human red blood cells (RBC), read-out: TI; method in brief: as §1
Staphylococcus aureus [3] = assay: Antimicrobial activity against methicillin-resistant Staphylococcus aureus ATCC 33591; format: functional
Method in brief: (§2)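 MIC screen run at a contract lab. Each compound, as its ditrifluoroacetate salt, tested in duplicate at 200, 100, 50, 35, 15, 10, 5, 2.5, 1 and 0.5 μg/mL. Molar values calculated from the salt form. Gentamicin used as positive control.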

[4] = Therapeutic index, ratio of EC50 for human RBC hemolytic activity to MIC for Escherichia coli ATCC 25922; conditions: human red blood cells (RBC), read-out: TI; method in brief: as §1
[5] = Hemolytic activity against human RBC assessed as hemoglobin release after 1 hr; format: ADME, cell-based; conditions: Erythrocyte
Method in brief: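 Heparinized human blood freed of plasma by centrifugation, washed three times in 37 °C PBS, diluted to 10% hematocrit and added to compound in PBS (1–1000 μg/mL) to 1% v/v erythrocytes. PBS negative, 0.1% v/v Triton X-100 positive control.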

[6] = Therapeutic index, ratio of EC50 for human RBC hemolytic activity to MIC for Staphylococcus aureus ATCC 25923; conditions: human red blood cells (RBC), read-out: TI; method in brief: as §1
Staphylococcus aureus [7] = assay: Antimicrobial activity against Staphylococcus aureus ATCC 25923; format: functional
[8] = test system: Staphylococcus epidermidis; assay: Antimicrobial activity against methicillin-resistant Staphylococcus epidermidis ATCC 27626; format: functional; method in brief: as §2
Pseudomonas aeruginosa = assay: Antimicrobial activity against Pseudomonas aeruginosa ATCC 27853; format: functional
[9] = Therapeutic index, ratio of EC50 for human RBC hemolytic activity to MIC for Pseudomonas aeruginosa ATCC 27853; conditions: human red blood cells (RBC), read-out: TI; method in brief: as §1
[10] = Permeability of the compound across phospholipid vesicle based barrier model at pH 7.4; format: ADME
Method in brief: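 Passive diffusion through phospholipid vesicle-based barriers (egg lipid extract, ~82% phosphatidylcholine) on filter inserts at room temperature. Donor in phosphate buffer pH 7.4, or pH 5.5 for a poorly soluble compound; acceptor always pH 7.4. Inserts moved to fresh acceptor wells; UV 230 nm at 1, 2, 3, 3.5, 4, 4.5, 5 h; barrier resistance checked afterwards.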

Staphylococcus aureus [11] = assay: Antimicrobial activity against Staphylococcus aureus assessed as cell wall mesosome structure and septum of bacteria at 234 uM after 2 hrs by transmission electron microscopy; format: functional, organism-based
Staphylococcus aureus [12] = assay: Antimicrobial activity against Staphylococcus aureus assessed as cell wall mesosome structure and septum of bacteria at 117 uM after 3 hrs by transmission electron microscopy; format: functional, organism-based

Structure (SMILES)	selectivity ratio [1]	MIC (Escherichia coli)	selectivity ratio [2]	MIC (Staphylococcus aureus [3])	selectivity ratio [4]	EC50 [5]	selectivity ratio [6]	MIC (Staphylococcus aureus [7])	MIC [8]	MIC (Pseudomonas aeruginosa)	selectivity ratio [9]	permeability [10]	Activity (Staphylococcus aureus [11])	Activity (Staphylococcus aureus [12])
CN(C)CCNC(=O)C(CN)(Cc1ccc(C(F)(F)F)cc1)Cc1ccc(C(F)(F)F)cc1.O=C(O)C(F)(F)F.O=C(O)C(F)(F)F	22	50 µM	66	7.1 µM	9.4	468 µM	33	14 µM	21 µM	–	–	–	–	–
NCCNC(=O)C(CN)(CCCc1ccccc1)CCCc1ccccc1.O=C(O)C(F)(F)F.O=C(O)C(F)(F)F	55	336 µM	23	59 µM	4.1	1380 µM	19	71 µM	25 µM	–	–	–	–	–
CN1CCN(C(=O)C(CN)(Cc2ccc(C(C)(C)C)cc2)Cc2ccc(C(C)(C)C)cc2)CC1.O=C(O)C(F)(F)F.O=C(O)C(F)(F)F	48	15 µM	23	15 µM	23	348 µM	23	15 µM	7.2 µM	289 µM	1.2	–	–	–
NCCNC(=O)C(CN)(Cc1ccc(C(F)(F)F)cc1)Cc1ccc(C(F)(F)F)cc1.O=C(O)C(F)(F)F.O=C(O)C(F)(F)F	28	52 µM	57	7.4 µM	8	425 µM	28	15 µM	15 µM	–	–	–	–	–
CN(C)CCN1CCN(C(=O)C(CN)(CCCc2ccccc2)CCCc2ccccc2)CC1	–	289 µM (≈ 134 µg/mL)	–	72 µM (≈ 33.5 µg/mL)	–	–	–	289 µM (≈ 134 µg/mL)	72 µM (≈ 33.5 µg/mL)	–	–	–	–	–
CN(C)CCN1CCN(C(=O)C(CN)(Cc2ccc3ccccc3c2)Cc2ccc3ccccc3c2)CC1.O=C(O)C(F)(F)F.O=C(O)C(F)(F)F	29	48 µM	120	3.4 µM	8.5	409 µM	20	20 µM	14 µM	–	–	permeable	–	–
CC(C)(C)c1ccc(CC(CN)(Cc2ccc(C(C)(C)C)cc2)C(=O)NCCN)cc1.O=C(O)C(F)(F)F.O=C(O)C(F)(F)F	4.7	7.7 µM	4.7	3.8 µM	2.3	18 µM	4.7	3.8 µM	3.8 µM	23 µM	0.8	–	–	–
CN1CCN(C(=O)C(CN)(Cc2ccc(C(F)(F)F)cc2)Cc2ccc(C(F)(F)F)cc2)CC1.O=C(O)C(F)(F)F.O=C(O)C(F)(F)F	7.5	70 µM	38	14 µM	7.5	525 µM	11	49 µM	70 µM	–	–	–	–	–
NCCNC(=O)C(CN)(Cc1ccc2ccccc2c1)Cc1ccc2ccccc2c1.O=C(O)C(F)(F)F.O=C(O)C(F)(F)F	117	24 µM	59	7.8 µM	19	457 µM	117	3.9 µM	3.9 µM	55 µM	8.3	–	Active	Active
CN1CCN(C(=O)C(CN)(Cc2ccc3ccccc3c2)Cc2ccc3ccccc3c2)CC1.O=C(O)C(F)(F)F.O=C(O)C(F)(F)F	20	22 µM	41	7.4 µM	14	303 µM	20	15 µM	15 µM	–	–	permeable	–	–
CN(C)CCN1CCN(C(=O)C(CN)(Cc2ccc(C(F)(F)F)cc2)Cc2ccc(C(F)(F)F)cc2)CC1.O=C(O)C(F)(F)F.O=C(O)C(F)(F)F	17	129 µM	172	6.5 µM	8.6	1120 µM	25	45 µM	65 µM	–	–	–	–	–
CN(C)CCNC(=O)C(CN)(Cc1ccc2ccccc2c1)Cc1ccc2ccccc2c1.O=C(O)C(F)(F)F.O=C(O)C(F)(F)F	16	23 µM	16	7.5 µM	5.1	117 µM	16	7.5 µM	7.5 µM	300 µM	0.4	permeable	–	–
CN(C)CCN1CCN(C(=O)C(CN)(Cc2ccc(C(C)(C)C)cc2)Cc2ccc(C(C)(C)C)cc2)CC1.O=C(O)C(F)(F)F.O=C(O)C(F)(F)F	26	13 µM	26	13 µM	26	337 µM	26	13 µM	13 µM	255 µM	1.3	–	–	–
CN(C)CCNC(=O)C(CN)(Cc1ccc(C(C)(C)C)cc1)Cc1ccc(C(C)(C)C)cc1.O=C(O)C(F)(F)F.O=C(O)C(F)(F)F	74	7.4 µM	37	7.4 µM	37	274 µM	37	7.4 µM	3.7 µM	74 µM	3.7	–	–	–
CN(C)CCNC(=O)C(CN)(CCCc1ccccc1)CCCc1ccccc1.O=C(O)C(F)(F)F.O=C(O)C(F)(F)F	9.1	160 µM	9.1	56 µM	3.2	507 µM	9.1	56 µM	56 µM	–	–	–	–	–
CN1CCN(C(=O)C(CN)(CCCc2ccccc2)CCCc2ccccc2)CC1	–	315 µM (≈ 128 µg/mL)	–	315 µM (≈ 128 µg/mL)	–	–	–	315 µM (≈ 128 µg/mL)	315 µM (≈ 128 µg/mL)	–	–	–	–	–
